Results published in ChEMBL document CHEMBL1139138, “Pyrrolidine-constrained phenethylamines: The design of potent, selective, and pharmacologically efficacious dipeptidyl peptidase IV (DPP4) inhibitors from a lead-like screening hit” (Bioorg Med Chem Lett, 2007).
Blank lines part the entries; values can stand above or below the compound they belong to.

Tests used:
[1] = Half life in human liver microsome; assay type: ADME; conditions: liver microsomes
Outline: (§1)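 Stability on incubation with rat or human liver microsomes, expressed as half-life.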

[2] = Half life in rat liver microsome; assay type: ADME; conditions: liver microsomes; outline: as §1
Prolyl endopeptidase FAP = biological target: T1, Prolyl endopeptidase FAP (Homo sapiens, UniProt Q12884); test: Inhibition of human FAPalpha
T1 sequence (Q12884 whole entry): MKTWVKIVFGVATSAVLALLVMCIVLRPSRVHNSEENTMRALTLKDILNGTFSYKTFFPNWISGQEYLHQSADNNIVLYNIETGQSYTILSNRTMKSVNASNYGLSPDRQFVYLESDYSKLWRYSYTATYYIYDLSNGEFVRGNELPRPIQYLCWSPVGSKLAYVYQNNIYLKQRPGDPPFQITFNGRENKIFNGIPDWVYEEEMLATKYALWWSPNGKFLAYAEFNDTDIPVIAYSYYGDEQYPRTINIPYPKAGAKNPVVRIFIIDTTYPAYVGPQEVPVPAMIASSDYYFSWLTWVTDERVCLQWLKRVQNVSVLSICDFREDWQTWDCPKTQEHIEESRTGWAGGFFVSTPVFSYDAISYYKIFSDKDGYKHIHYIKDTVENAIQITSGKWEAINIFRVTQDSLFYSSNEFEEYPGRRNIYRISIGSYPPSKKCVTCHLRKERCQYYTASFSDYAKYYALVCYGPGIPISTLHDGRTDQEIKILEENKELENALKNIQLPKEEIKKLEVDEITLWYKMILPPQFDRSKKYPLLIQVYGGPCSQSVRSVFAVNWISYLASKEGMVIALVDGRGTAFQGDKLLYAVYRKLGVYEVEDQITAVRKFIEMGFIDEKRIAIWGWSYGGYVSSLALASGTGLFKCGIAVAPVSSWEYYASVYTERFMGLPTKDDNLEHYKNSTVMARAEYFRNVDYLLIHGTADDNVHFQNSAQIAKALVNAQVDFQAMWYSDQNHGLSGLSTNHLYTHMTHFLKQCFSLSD

Cytochrome P450 2C9 = Cytochrome P450 2C9 (Homo sapiens, UniProt P11712); test: Inhibition of CYP2C9; assay type: ADME
Rattus norvegicus [3] = test: AUC in Sprague-Dawley rat at 5 mg/kg, po; assay type: ADME, organism-based, Plasma; design: dose 5 mg/kg, route oral; conditions: in vivo
Outline: (§2)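 Pharmacokinetics in rat dosed at 5 mg/kg and in dog and monkey dosed at 2.5 mg/kg. Cmax, t1/2 (terminal) and AUC were taken from oral dosing. F is oral bioavailability. Vss is volume of distribution at steady state.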

[4] = Half life in Sprague-Dawley rat at 5 mg/kg, po; assay type: ADME, organism-based; design: dose 5 mg/kg, route oral; conditions: in vivo; outline: as §2
[5] = Cmax in dog at 2.5 mg/kg, po; assay type: ADME, organism-based, Canis lupus familiaris; design: dose 2.5 mg/kg, route oral; conditions: in vivo; outline: as §2
[6] = Half life in dog at 2.5 mg/kg, po; assay type: ADME, organism-based, Canis lupus familiaris; design: dose 2.5 mg/kg, route oral; conditions: in vivo; outline: as §2
Canis familiaris = test: AUC in dog at 2.5 mg/kg, po; assay type: ADME, organism-based, Canis lupus familiaris, Plasma; design: dose 2.5 mg/kg, route oral; conditions: in vivo; outline: as §2
[7] = Plasma concentration in ZDF rat at 1 mg/kg after 240 mins; assay type: ADME, organism-based; design: dose 1 mg/kg
Outline: (§3)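 Female ZDF rats, 10 weeks old, fasted overnight and dosed orally at 1 mg/kg four hours before feeding (t = 0). Plasma drug concentration and the matching plasma DPP4 inhibition were determined at t = 0 and t = 240 min.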

Rattus norvegicus [8] = test: Volume of distribution at steady state in Sprague-Dawley rat at 5 mg/kg, po; assay type: ADME, organism-based; design: dose 5 mg/kg, route oral; conditions: in vivo; outline: as §2
Rattus norvegicus [9] = test: Reduction of glucose level in ZDF rat at 1 mg/kg, po […]; assay type: functional; design: scale not given: the % may be the effect or the level left
Outline: (§4)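 Female Zucker diabetic fatty rats, 10 weeks old, fasted overnight (n = 10/group). They were dosed orally with vehicle or inhibitor at 0.3, 1 or 3 mg/kg at t = −240 min and allowed to feed at t = 0. Blood glucose lowering was measured relative to vehicle.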

Prolyl endopeptidase = biological target: T2, Prolyl endopeptidase (Homo sapiens, UniProt P48147); test: Inhibition of human POP
T2 sequence (P48147 whole entry): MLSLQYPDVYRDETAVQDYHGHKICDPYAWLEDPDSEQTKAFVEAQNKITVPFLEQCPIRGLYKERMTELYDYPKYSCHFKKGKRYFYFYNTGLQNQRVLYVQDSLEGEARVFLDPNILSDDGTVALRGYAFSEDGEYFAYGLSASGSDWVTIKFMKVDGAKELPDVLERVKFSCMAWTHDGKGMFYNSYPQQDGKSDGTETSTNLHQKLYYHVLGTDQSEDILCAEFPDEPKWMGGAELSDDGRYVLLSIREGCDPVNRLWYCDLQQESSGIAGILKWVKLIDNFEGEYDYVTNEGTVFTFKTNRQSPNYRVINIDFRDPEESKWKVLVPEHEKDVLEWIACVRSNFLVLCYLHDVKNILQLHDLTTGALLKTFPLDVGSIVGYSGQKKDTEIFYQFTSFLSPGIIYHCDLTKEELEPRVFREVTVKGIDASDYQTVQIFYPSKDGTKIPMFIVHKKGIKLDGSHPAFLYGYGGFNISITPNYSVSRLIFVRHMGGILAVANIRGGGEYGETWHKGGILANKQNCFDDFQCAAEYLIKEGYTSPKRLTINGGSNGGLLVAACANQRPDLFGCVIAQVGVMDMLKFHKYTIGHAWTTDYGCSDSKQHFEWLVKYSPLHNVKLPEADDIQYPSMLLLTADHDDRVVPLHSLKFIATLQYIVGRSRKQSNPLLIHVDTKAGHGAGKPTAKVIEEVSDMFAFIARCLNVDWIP

[10] = Cmax in Sprague-Dawley rat at 5 mg/kg, po; assay type: ADME, organism-based; design: dose 5 mg/kg, route oral; conditions: in vivo; outline: as §2
[11] = Plasma clearance in dog at 2.5 mg/kg, po; assay type: ADME, organism-based, Canis lupus familiaris; design: dose 2.5 mg/kg, route oral; outline: as §2
[12] = Oral bioavailability in Sprague-Dawley rat at 5 mg/kg, po; assay type: ADME, organism-based; conditions: in vivo; outline: as §2
[13] = Plasma clearance in Sprague-Dawley rat at 5 mg/kg, po; assay type: ADME, organism-based; design: dose 5 mg/kg, route oral; outline: as §2
[14] = Oral bioavailability in dog at 2.5 mg/kg, po; assay type: ADME, organism-based, Canis lupus familiaris; conditions: in vivo; outline: as §2
Rattus norvegicus [15] = test: Reduction of glucose level in ZDF rat at 0.3 mg/kg, po by […]; assay type: functional; design: scale not given: the % may be the effect or the level left; outline: as §4
Rattus norvegicus [16] = test: Inhibition of DPP4 in ZDF rat at 1 mg/kg after 240 mins; assay type: functional; conditions: 4 h; outline: as §3
Cytochrome P450 2D6 = Cytochrome P450 2D6 (Homo sapiens, UniProt P10635); test: Inhibition of CYP2D6; assay type: ADME
Rattus norvegicus [17] = test: Reduction of glucose level in ZDF rat at 3 mg/kg, po […]; assay type: functional; design: scale not given: the % may be the effect or the level left; outline: as §4
Cytochrome P450 3A4 = Cytochrome P450 3A4 (Homo sapiens, UniProt P08684); test: Inhibition of CYP3A4; assay type: ADME
Sequence of Cytochrome P450 3A4 (P08684 whole entry): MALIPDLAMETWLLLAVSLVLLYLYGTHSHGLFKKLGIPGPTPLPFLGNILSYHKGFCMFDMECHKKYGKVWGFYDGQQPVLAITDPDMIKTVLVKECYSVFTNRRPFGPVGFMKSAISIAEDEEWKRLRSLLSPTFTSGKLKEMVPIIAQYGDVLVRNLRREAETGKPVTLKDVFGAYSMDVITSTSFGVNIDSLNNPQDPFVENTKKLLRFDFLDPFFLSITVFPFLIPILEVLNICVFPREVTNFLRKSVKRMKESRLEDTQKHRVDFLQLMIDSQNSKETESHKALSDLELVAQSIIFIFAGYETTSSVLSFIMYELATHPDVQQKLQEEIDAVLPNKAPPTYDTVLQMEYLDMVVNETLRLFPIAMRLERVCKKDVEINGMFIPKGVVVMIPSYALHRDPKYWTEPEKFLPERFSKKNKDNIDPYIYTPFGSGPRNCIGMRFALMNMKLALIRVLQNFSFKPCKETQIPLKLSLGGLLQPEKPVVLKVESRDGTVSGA

Sequence of Cytochrome P450 2C9 (P11712 whole entry): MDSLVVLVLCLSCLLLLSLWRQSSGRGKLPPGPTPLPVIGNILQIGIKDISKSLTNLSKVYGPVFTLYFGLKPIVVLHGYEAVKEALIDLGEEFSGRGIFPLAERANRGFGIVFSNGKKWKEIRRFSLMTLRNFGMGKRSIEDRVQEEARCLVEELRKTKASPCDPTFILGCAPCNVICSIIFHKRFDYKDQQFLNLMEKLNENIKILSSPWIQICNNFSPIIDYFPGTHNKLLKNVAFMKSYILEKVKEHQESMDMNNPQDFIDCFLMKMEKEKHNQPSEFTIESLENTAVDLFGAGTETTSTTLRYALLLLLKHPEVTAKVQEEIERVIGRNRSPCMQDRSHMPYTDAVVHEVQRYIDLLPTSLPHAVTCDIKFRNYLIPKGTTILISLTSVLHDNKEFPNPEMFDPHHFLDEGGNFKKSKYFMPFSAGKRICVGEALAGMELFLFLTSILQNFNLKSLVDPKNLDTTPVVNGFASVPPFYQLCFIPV
Sequence of Cytochrome P450 2D6 (P10635 whole entry): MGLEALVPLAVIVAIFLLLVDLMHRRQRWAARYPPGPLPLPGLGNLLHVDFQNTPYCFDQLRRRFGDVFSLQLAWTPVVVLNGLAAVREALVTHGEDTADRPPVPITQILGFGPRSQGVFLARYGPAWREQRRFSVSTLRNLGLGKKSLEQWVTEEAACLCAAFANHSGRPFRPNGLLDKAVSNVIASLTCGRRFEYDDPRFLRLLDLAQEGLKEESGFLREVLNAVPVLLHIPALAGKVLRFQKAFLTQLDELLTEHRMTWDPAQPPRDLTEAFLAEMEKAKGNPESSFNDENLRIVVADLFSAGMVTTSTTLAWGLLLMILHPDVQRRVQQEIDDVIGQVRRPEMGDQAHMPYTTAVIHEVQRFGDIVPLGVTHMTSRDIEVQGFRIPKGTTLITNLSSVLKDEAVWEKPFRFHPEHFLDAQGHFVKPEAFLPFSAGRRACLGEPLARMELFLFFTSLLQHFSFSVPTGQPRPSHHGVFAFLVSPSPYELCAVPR

half-life [1]: > 3 h
half-life [2]: > 3 h
SMILES: Cc1ccc(S(=O)(=O)N2CC(N)C(c3ccc(Cl)cc3Cl)C2)cc1 (racemic)

half-life [1]: > 3 h
half-life [2]: > 3 h
SMILES: NC1CN(c2cc(-c3ccsc3)ncn2)CC1c1ccc(F)cc1Cl (racemic)

half-life [1]: > 3 h
half-life [2]: > 3 h
SMILES: NC1CN(c2cc(-c3ccsc3)ncn2)CC1c1ccc(Cl)cc1Cl (racemic)

Ki (Prolyl endopeptidase FAP): > 30 µM
IC50 (Cytochrome P450 2C9): > 10 µM
AUC (Rattus norvegicus [3]): 24400 ng·h/mL
half-life [4]: 5.5 h
half-life [1]: > 3 h
Cmax [5]: 691 ng/mL
half-life [2]: > 3 h
half-life [6]: 14.9 h
AUC (Canis familiaris): 12200 ng·h/mL
concentration at 4 h [7]: 373 ng/mL
Vdss (Rattus norvegicus [8]): 1.15 L/kg
Ki (Prolyl endopeptidase): > 30 µM
Cmax [10]: 1970 ng/mL
CL/F [11]: 3.5 mL/min/kg
bioavailability [12]: 74%
CL/F [13]: 2.5 mL/min/kg
bioavailability [14]: 100%
IC50 (Cytochrome P450 2D6): > 10 µM
IC50 (Cytochrome P450 3A4): > 10 µM
SMILES: CS(=O)(=O)c1cccc(-c2ncnc(N3CC(N)C(c4cc(F)c(F)cc4F)C3)n2)c1 (configuration not stated)
Activity (Rattus norvegicus [9]): -39%
Activity (Rattus norvegicus [15]): -32%
inhibition in vivo at 1 mg/kg (Rattus norvegicus [16]): > 98%
Activity (Rattus norvegicus [17]): -37%

half-life [1]: > 3 h
half-life [2]: > 3 h
SMILES: CC(=O)N1CC(N)C(c2ccc(Cl)cc2Cl)C1 (racemic)

half-life [1]: > 3 h
half-life [2]: > 3 h
SMILES: CCNC(=O)N1CC(N)C(c2ccc(Cl)cc2Cl)C1 (racemic)

half-life [1]: > 3 h
half-life [2]: > 3 h
SMILES: Cc1cccc(COC(=O)N2CC(N)C(c3ccc(Cl)cc3Cl)C2)n1 (racemic)

half-life [1]: > 3 h
half-life [2]: > 3 h
SMILES: NC1CN(C(=O)NCc2cccc(F)c2)CC1c1ccc(Cl)cc1Cl (racemic)

half-life [1]: > 3 h
half-life [2]: > 3 h
SMILES: NC1CN(Cc2ccccc2)CC1c1ccc(Cl)cc1Cl (configuration not stated)

Ki (Prolyl endopeptidase FAP): > 30 µM
AUC (Rattus norvegicus [3]): 22000 ng·h/mL
half-life [4]: 3.8 h
half-life [1]: > 3 h
half-life [2]: > 3 h
Vdss (Rattus norvegicus [8]): 1.44 L/kg
Ki (Prolyl endopeptidase): > 30 µM
Cmax [10]: 1810 ng/mL
bioavailability [12]: 110%
CL/F [13]: 4.33 mL/min/kg
SMILES: CS(=O)(=O)c1cccc(-c2cc(N3CC(N)C(c4cc(F)c(F)cc4F)C3)ncn2)c1 (configuration not stated)

half-life [1]: > 3 h
half-life [2]: > 3 h
SMILES: CCN(C)C(=O)N1CC(N)C(c2ccc(Cl)cc2Cl)C1 (racemic)

half-life [1]: > 3 h
half-life [2]: > 3 h
SMILES: NC1CN(c2ccccc2)CC1c1ccc(Cl)cc1Cl (racemic)

half-life [1]: > 3 h
half-life [2]: > 3 h
SMILES: COc1ccc(-c2cnc(N3CC(N)C(c4ccc(Cl)cc4Cl)C3)nc2)cc1 (racemic)

half-life [1]: > 3 h
half-life [2]: > 3 h
SMILES: CS(=O)(=O)c1cc(F)cc(-c2cc(N3CC(N)C(c4cc(F)c(F)cc4F)C3)ncn2)c1 (configuration not stated)
